Measured values as given in ChEMBL document CHEMBL1250457, “Elucidation of the topography of the thapsigargin binding site in the sarco-endoplasmic calcium ATPase” (Bioorg Med Chem, 2010).

Target: Sarcoplasmic/endoplasmic reticulum calcium ATPase 1 (Oryctolagus cuniculus, UniProt P04191)
Assay: Inhibition of rabbit sarcoplasmic reticulum calcium ATPase by ATP regeneration assay
In short: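 SERCA1a purified from rabbit skeletal muscle SR vesicles with low deoxycholate. Enzyme (1 mg/mL) pre-equilibrated 2.5–6 min with cumulatively added inhibitor (DMSO) in 1 mM EGTA, 1 mM Mg2+, 10 mM Tes pH 7.5, 100 mM KCl. Then diluted to 4 nM at 20 °C into NADH-coupled PK/LDH medium: 0.1 mM Ca2+, 1 mM Mg2+, 5 mM MgATP, 1 mM PEP, 0.15 mM NADH. Rate of A340 decrease.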

Chain of Sarcoplasmic/endoplasmic reticulum calcium ATPase 1 (P04191 whole entry): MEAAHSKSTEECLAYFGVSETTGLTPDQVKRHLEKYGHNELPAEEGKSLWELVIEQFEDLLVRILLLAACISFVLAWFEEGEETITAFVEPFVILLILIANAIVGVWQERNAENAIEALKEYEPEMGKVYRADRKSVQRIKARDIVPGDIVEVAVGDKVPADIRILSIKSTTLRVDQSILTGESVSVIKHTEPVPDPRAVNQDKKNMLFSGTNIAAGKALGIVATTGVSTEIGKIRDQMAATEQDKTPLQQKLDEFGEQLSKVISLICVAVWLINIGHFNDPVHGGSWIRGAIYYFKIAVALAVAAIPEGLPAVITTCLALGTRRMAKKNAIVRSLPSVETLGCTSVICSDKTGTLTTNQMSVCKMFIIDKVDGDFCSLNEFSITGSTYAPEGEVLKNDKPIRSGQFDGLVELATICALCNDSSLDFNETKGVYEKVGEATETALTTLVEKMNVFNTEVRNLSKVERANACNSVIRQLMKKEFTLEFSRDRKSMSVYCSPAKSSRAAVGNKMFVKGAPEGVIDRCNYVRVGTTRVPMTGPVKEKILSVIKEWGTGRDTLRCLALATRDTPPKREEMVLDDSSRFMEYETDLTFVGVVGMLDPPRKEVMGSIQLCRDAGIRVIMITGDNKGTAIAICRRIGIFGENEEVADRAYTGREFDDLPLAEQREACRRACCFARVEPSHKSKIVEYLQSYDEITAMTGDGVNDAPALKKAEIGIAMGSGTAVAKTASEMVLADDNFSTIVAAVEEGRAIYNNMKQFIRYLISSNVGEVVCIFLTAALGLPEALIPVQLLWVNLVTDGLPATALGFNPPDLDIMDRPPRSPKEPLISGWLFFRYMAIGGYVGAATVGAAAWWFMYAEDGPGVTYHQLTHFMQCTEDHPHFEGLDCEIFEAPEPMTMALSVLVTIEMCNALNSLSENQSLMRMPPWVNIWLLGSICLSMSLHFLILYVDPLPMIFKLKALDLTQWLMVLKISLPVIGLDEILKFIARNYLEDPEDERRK

| Structure (SMILES) | IC50 |
| --- | --- |
| C/C=C(/C)C(=O)O[C@H]1C(C)=C2[C@H]([C@@H]1OC(=O)CCCCCCC)[C@@](C)(OC(=O)c1ccc(-c3ccccc3)cc1)C[C@H](OC(=O)CCC)[C@@]1(O)[C@H]2OC(=O)[C@@]1(C)O | > 70 nM |
| CCCCCCCC(=O)O[C@H]1[C@H]2C(=C(C)[C@@H]1O)[C@@H]1OC(=O)[C@@](C)(O)[C@@]1(O)[C@@H](OC(=O)CCC)C[C@]2(C)OC(C)=O | > 70 nM |
| C/C=C(/C)C(=O)O[C@H]1C(C)=C2[C@H]([C@@H]1OC(=O)CCCCCCC)[C@@](C)(OC(=O)c1ccccc1)C[C@H](OC(=O)CCC)[C@@]1(O)[C@H]2OC(=O)[C@@]1(C)O | 15.6 nM |
| C/C=C(/C)C(=O)O[C@H]1C(C)=C2[C@H]([C@@H]1OC(=O)CCCCCCC)[C@@](C)(O)C[C@H](OC(=O)CCC)[C@@]1(O)[C@H]2OC(=O)[C@@]1(C)O | 20 nM |
| C/C=C(/C)C(=O)O[C@H]1C(C)=C2[C@H]([C@@H]1OC(=O)CCCCCCC)[C@@](C)(OC(=O)CCC)C[C@H](OC(=O)CCC)[C@@]1(O)[C@H]2OC(=O)[C@@]1(C)O | 2.5 nM |
| CCCCCCCC(=O)O[C@H]1[C@H]2C(=C(C)[C@@H]1OC(=O)Cc1ccc(-c3ccccc3)cc1)[C@@H]1OC(=O)[C@@](C)(O)[C@@]1(O)[C@@H](OC(=O)CCC)C[C@]2(C)OC(C)=O | 18 nM |
| CCCCCCCC(=O)O[C@H]1[C@H]2C(=C(C)[C@@H]1OC(=O)c1ccccc1)[C@@H]1OC(=O)[C@@](C)(O)[C@@]1(O)[C@@H](OC(=O)CCC)C[C@]2(C)OC(C)=O | 0.8 nM |
| C/C=C(/C)C(=O)O[C@H]1C(C)=C2[C@H]([C@@H]1OC(=O)CCCCCCC)[C@@](C)(OC(=O)CCC)C[C@@H]1OC(C)(C)O[C@]3(C)C(=O)O[C@@H]2[C@]13O | 19 nM |
| C/C=C(/C)C(=O)O[C@H]1C(C)=C2[C@H]([C@@H]1OC(=O)CCCCCCC)[C@@](C)(OC(C)=O)C[C@H](O)[C@@]1(O)[C@H]2OC(=O)[C@@]1(C)O [DEBUTANOYLTHAPSIGARGIN] | 10 nM |
| CCCCCCCC(=O)O[C@H]1[C@H]2C(=C(C)[C@@H]1OC(=O)c1ccc(-c3ccccc3)cc1)[C@@H]1OC(=O)[C@@](C)(O)[C@@]1(O)[C@@H](OC(=O)CCC)C[C@]2(C)OC(C)=O | > 70 nM |
| C/C=C(/C)C(=O)O[C@H]1C(C)=C2[C@H]([C@@H]1OC(=O)CCCCCCC)[C@@](C)(OC(=O)CCCCCCC)C[C@H](OC(=O)CCC)[C@@]1(O)[C@H]2OC(=O)[C@@]1(C)O | 16 nM |
| CCCCCCCC(=O)O[C@H]1[C@H]2C(=C(C)[C@@H]1OC(=O)c1cccc(C)c1)[C@@H]1OC(=O)[C@@](C)(O)[C@@]1(O)[C@@H](OC(=O)CCC)C[C@]2(C)OC(C)=O | 9 nM |
| C/C=C(/C)C(=O)O[C@H]1C(C)=C2[C@H]([C@@H]1OC(=O)c1ccccc1)[C@@](C)(OC(C)=O)C[C@H](OC(=O)CCC)[C@@]1(O)[C@H]2OC(=O)[C@@]1(C)O | 1.6 nM |
| C/C=C(/C)C(=O)O[C@H]1C(C)=C2[C@H]([C@@H]1OC(=O)CCCCCCC)[C@@](C)(OC(=O)Cc1ccc(-c3ccccc3)cc1)C[C@H](OC(=O)CCC)[C@@]1(O)[C@H]2OC(=O)[C@@]1(C)O | 27 nM |
| C/C=C(/C)C(=O)O[C@H]1C(C)=C2[C@H]([C@@H]1OC(=O)CCCCCCC)[C@@](C)(OC(=O)CCC)C[C@@H]1OC(C)(C)O[C@]3(C)C(=O)O[C@@H]2[C@]13OC(=O)CCC | > 70 nM |
| CCCCCCCC(=O)O[C@H]1[C@H]2C(=C(C)[C@@H]1OC(=O)c1ccc(C)cc1)[C@@H]1OC(=O)[C@@](C)(O)[C@@]1(O)[C@@H](OC(=O)CCC)C[C@]2(C)OC(C)=O | 44 nM |
| C/C=C(/C)C(=O)O[C@H]1C(C)=C2[C@H]([C@@H]1OC(=O)CCCCCCC)[C@@](C)(OC(=O)CCC)C[C@H](OC(=O)CCC)[C@@]1(O)[C@H]2OC(=O)[C@@]1(C)OC(=O)CCC | 11.1 nM |
| C/C=C(/C)C(=O)O[C@H]1C(C)=C2[C@H]([C@@H]1OC(=O)CCCCCCC)[C@@](C)(OC(C)=O)C[C@H](OC(=O)CCC)[C@@]1(O)[C@H]2OC(=O)[C@@]1(C)O [THAPSIGARGIN] | 0.2 nM |
| CCCCCCCC(=O)O[C@H]1[C@H]2C(=C(C)[C@@H]1OC(=O)c1ccccc1-c1ccccc1)[C@@H]1OC(=O)[C@@](C)(O)[C@@]1(O)[C@@H](OC(=O)CCC)C[C@]2(C)OC(C)=O | 3 nM |
| C/C=C(/C)C(=O)O[C@H]1C(C)=C2[C@H]([C@@H]1OC(=O)CCCCCCC)[C@@](C)(O)C[C@H](OC(=O)CCCCCCC)[C@@]1(O)[C@H]2OC(=O)[C@@]1(C)O | 20 nM |
